System: MS2 coat protein
Test: apparent Kd, MS2 coat protein; higher = weaker binding; RNA-MaP array; FMN 200 µM where present
Procedure, shortened: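 Designs were transcribed by stalled E. coli RNA polymerase on Illumina sequencing-chip clusters. They were titrated with SNAP-549-labelled MS2 coat protein from 0.7 or 1.5 nM, doubling to 3 µM, without and then with constant ligand. Buffer: 100 mM Tris-HCl pH 7.5, 80 mM KCl, 4 mM MgCl2, BSA, DTT, yeast tRNA, Tween-20. Green signal was normalised to red-channel RNA signal and control-cluster median Fmax. Apparent Kd is the median of filtered per-cluster binding-curve fits.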

[1] = designed as: OFF switch for flavin mononucleotide, no ligand
[2] = ligand present: flavin mononucleotide, designed as: OFF switch for flavin mononucleotide
[3] = designed as: ON switch for flavin mononucleotide, no ligand
[4] = ligand present: flavin mononucleotide, designed as: ON switch for flavin mononucleotide

Question: Which results are given for “AAAGAGCAAGGAUAUACAUGAGGAUCACCCAUGUAGUACGUGAACCAGGUUUUCCUGAGUAGAAGGUGCAGACA”?
Answer: apparent Kd [1]: 36 nM; apparent Kd [2]: 34.3 nM

Question: Which results are given for “GGCUUCUUCACAGGAUAUGGUUUUUUAAGUAUACAUGAGGAUCACCCAUGUCCAGAAGGGUGAGGGUUCGGCGUGCGGUGUCGG”?
Answer: apparent Kd [3]: 384 nM; apparent Kd [4]: 42.7 nM

Question: For “AAGUUGUCAGGAUAUCGUUAAUUUAGUUGUUUGUAUUAGUUCGAGAAGGGACAUGAGGAUCACCCAUGUUUGCA”, which “apparent Kd” value [1] is on record?
Answer: Its value is 26.4 nM.

Question: What about the “apparent Kd” value [2] of the same sequence?
Answer: The value was 34 nM.

Question: With “CCUCAACAGUAGGAUAUCAUAAAACUAUUGUGAUGAGAAGGACUGACAUGAGGAUCACCCAUGUUAACGUGAUA” as the sequence, how does the “apparent Kd” value [1] read?
Answer: The value was 19.6 nM.

Question: And the “apparent Kd” value [2]?
Answer: The value was 30.5 nM.

Question: For “CUGUGACGGUGCGCAAGUGGACGUAGAAGGGUCACAUGAGGAUCACCCAUGUGGGCCUGCUAGUGACAGGAUAUACGUUCGUAC”, which “apparent Kd” value [1] is on record?
Answer: Its value is 13.7 nM.

Question: And the “apparent Kd” value [2]?
Answer: The value was 38.3 nM.

Question: For “CCGGCUGCUGUGAGGAUAUGCCUGUGGGUCCGCGGGCAGAAGGCACAUGAGGAUCACCCAUGUCCUGCGGUCCC”, which “apparent Kd” value [1] is on record?
Answer: The value was 27.1 nM.

Question: What about the “apparent Kd” value [2] of the same sequence?
Answer: Its value is 28.3 nM.

Question: With “ACAUGAGGAUCACCCAUGUAGAGUGGAGAAGGUAGAUACUUGUGACUCUCCCAUGUACAUAGGACUGAGGAUAUUCUAAUAAUU” as the sequence, how does the “apparent Kd” value [3] read?
Answer: The value was 65.7 nM.

Question: And the “apparent Kd” value [4]?
Answer: The value was 47.5 nM.

Question: For “UGUUAGUAGACAGGAUAUUGAAUGUUAAGUAUUAACAUGAGGAUCACCCAUGUAUUAGAUUGGUACAAGAAGGGUCAAGUUUGU”, which “apparent Kd” value [3] is on record?
Answer: The value was 380 nM.

Question: And the “apparent Kd” value [4]?
Answer: The value was 653 nM.

Question: “UUGUUUAGAAAUUAACAUGAGGAUCACCCAUGUAUUGGAUCAGAGGAUAUGCAUGUUUGAUUGUAGCAGAAGGCUGAUUGUUGA” was tested. Which “apparent Kd” value [3] did it give?
Answer: The value was 50.6 nM.

Question: And the “apparent Kd” value [4]?
Answer: The value was 45.1 nM.

Question: Which results are given for “CCGGAAAUGAAGGAUAUAGGCGUCGAUAGACUCCUAGAAGGUCAUACAUGAGGAUCACCCAUGUGUCCUACCGG”?
Answer: apparent Kd [1]: 16.5 nM; apparent Kd [2]: 29.8 nM

Question: For “CUGAGGCUAGGAUAUACGUGAGGUUAGUUGCGAAGCGCUUGACAUGAGGAUCACCCAUGUAGAAGGAGCGGCUU”, which “apparent Kd” value [1] is on record?
Answer: Its value is 22.6 nM.

Question: And the “apparent Kd” value [2]?
Answer: Its value is 28.9 nM.

Question: “ACAUGAGGAUCUCCCAUGUAAAAUUAGGAUAUAUAACUGCACAUGAGGAUCACCCAUGUUUAACCGUAGAAGGGAUAAAUAAUU” was tested. Which “apparent Kd” value [4] did it give?
Answer: Its value is 786 nM.

Question: How did the “apparent Kd” value [3] turn out when “GGACGUCACAUUUACAUGAGGAUCACCCAUGUCUCUUGACAUGAGGAUAUGUAUACGAAUCGUAUACAGAAGGCAUGGACGUCC” was run?
Answer: The value was 1100 nM.

Question: What about the “apparent Kd” value [4] of the same sequence?
Answer: The value was 153 nM.

Question: For “GACAUGGUCCAGAAGGGCUAUUUAUUUAAGUACGAUUUAGAACAGCAUAGCAGGAUAUGGCUAACAUGAGGAUCACCCAUGUUC”, which “apparent Kd” value [3] is on record?
Answer: Its value is 19.3 nM.

Question: And the “apparent Kd” value [4]?
Answer: The value was 11.9 nM.

Question: Which “apparent Kd” value [1] does the source give for “GUGGUACAUGAGGAUCACCCAUGUUAGGAUAUCGCGUGAGGUUUUACUUCCGCGCGCGCGAGAAGGGACGUCUU” here?
Answer: The value was 26.8 nM.

Question: What about the “apparent Kd” value [2] of the same sequence?
Answer: Its value is 22.8 nM.

Question: Which results are given for “AGUAUGCACGCAGGAUAUACAUGAGGAUCACCCAUGUGGAACAGUGUAGUACUAGUUGAUCCUCAGUAGAAGGGCGGUCGAAUA”?
Answer: apparent Kd [1]: 44.2 nM; apparent Kd [2]: 56.6 nM

Question: How did the “apparent Kd” value [1] turn out when “UGGUGAAGUGUAGGAUAUGGAGAUGGGUUUUGGCCAGAAGGACAUGAGGAUCACCCAUGUGGUAGAGGGUUGGUGGUAGCUCGU” was run?
Answer: The value was 62.4 nM.

Question: And the “apparent Kd” value [2]?
Answer: Its value is 49.8 nM.

Question: Which results are given for “AAACAGUACGAGAAGGGCUACAUGAGGAUCACCCAUGUAGACGGUCGUGUGGCAGGAUAUCGAACGCACCCGAAACGGUGUGUU”?
Answer: apparent Kd [1]: 5.07 nM; apparent Kd [2]: 7.03 nM

Question: How did the “apparent Kd” value [1] turn out when “CCUCGUUGGGAGGAUAUCCUUUUGGUUGGAGGAGGAGAAGGCUCGACAUGAGGAUCACCCAUGUGGGAUUUCCU” was run?
Answer: The value was 74.8 nM.

Question: And the “apparent Kd” value [2]?
Answer: The value was 211 nM.

Question: What does the source list for “GAAGCGCUGGAGAAGGGUGAUCAAGUUAUAAACGUGUACAUGAGGAUCACCCAUGUCAGGGAAUCGCAGGAUAUCCAGCUGAAC”?
Answer: apparent Kd [3]: 315 nM; apparent Kd [4]: 42.9 nM

Question: Which “apparent Kd” value [1] does the source give for “CGAUAAUAUAGAGGAUAUGUUUAACAUGAGGAUCACCCAUGUGACAUGGGAUUAAUAUAUAACUUACAGAAGGCUAUACAAUCG” here?
Answer: Its value is 34.1 nM.

Question: And the “apparent Kd” value [2]?
Answer: The value was 46.9 nM.

Question: With “UGACUCGGAGGAUAUACAUGAGGAUCACCCAUGUUUGCCGGCCGCCGAGUAACCUGGUGUAGAAGGUCGAGUGU” as the sequence, how does the “apparent Kd” value [1] read?
Answer: Its value is 20.4 nM.

Question: What about the “apparent Kd” value [2] of the same sequence?
Answer: The value was 18.9 nM.

Question: Which “apparent Kd” value [1] does the source give for “GUGCGGUAGGAGAAGGACAGAGGCUUCAUUACAUACAUGAGGAUCACCCAUGUAGGAUAUCCUACCUCACGCGGCCUCCUCCUG” here?
Answer: Its value is 8.48 nM.

Question: What about the “apparent Kd” value [2] of the same sequence?
Answer: The value was 31.8 nM.

Question: “UCCCAACAUGAGGAUCACCCAUGUAAGGAUAUCUUACUCAUGGACGUCCAUGAGGACCGGAGAAGGUACGUGUA” was tested. Which “apparent Kd” value [1] did it give?
Answer: The value was 19.4 nM.

Question: What about the “apparent Kd” value [2] of the same sequence?
Answer: The value was 19.8 nM.

Question: Which “apparent Kd” value [1] does the source give for “AGGAAGUGAGGAUAUGCAGUAGCUAGUGGACGCUAGCACAUGUAGAAGGCACAUGAGGAUCACCCAUGUUUAAA” here?
Answer: Its value is 30.5 nM.

Question: What about the “apparent Kd” value [2] of the same sequence?
Answer: Its value is 28.3 nM.

Question: How did the “apparent Kd” value [1] turn out when “AUCAGCUCGUCAGGAUAUACGUCACUGCGUCAGCAGUGUGGUAAGAUCACAUGAGGAUCACCCAUGUAGAAGGGACGAGCUGCU” was run?
Answer: The value was 14 nM.

Question: And the “apparent Kd” value [2]?
Answer: Its value is 264 nM.

Question: Which “apparent Kd” value [1] does the source give for “GUGGAACAUGAGGAUCACCCAUGUGAGGAUAUAGGUUUUUGGGAAAAACUAGGAGAAACUAGAAGGCGCAAGAA” here?
Answer: The value was 29.4 nM.

Question: And the “apparent Kd” value [2]?
Answer: The value was 27.6 nM.

Question: “GUAGUACAUGAGGAUCACCCAUGUGUGGGCGCGUGAGGAUAUGUCCGUACCUGGCGUACGAUAGAAGGCAUGGUGC” was tested. Which “apparent Kd” value [3] did it give?
Answer: The value was 53.3 nM.

Question: What about the “apparent Kd” value [4] of the same sequence?
Answer: The value was 28.4 nM.

Question: Which “apparent Kd” value [1] does the source give for “UUAUUUUUAUGAUUGAGGAUAGGGCAGGAUAUACAUGAGGAUCACCCAUGUAAAGCAAUAAGGAGGUAGAAGGGCCAACCUCAU” here?
Answer: Its value is 24.3 nM.

Question: And the “apparent Kd” value [2]?
Answer: Its value is 20.1 nM.

Question: With “GCUUGUAGAGGAUAUACGAGGGCCCGAGCGGAUAACACCGCACAUGAGGAUCACCCAUGUAGAAGGCUACCACC” as the sequence, how does the “apparent Kd” value [1] read?
Answer: The value was 25.3 nM.

Question: What about the “apparent Kd” value [2] of the same sequence?
Answer: The value was 284 nM.

Question: For “AUUGAUGUUGAGGAUAUGCUUUUAUUUAUAAUAGCAGAAGGCGAUACAUGAGGAUCACCCAUGUUCAUGGUUUU”, which “apparent Kd” value [1] is on record?
Answer: The value was 24.9 nM.

Question: What about the “apparent Kd” value [2] of the same sequence?
Answer: Its value is 33.6 nM.

Question: Which results are given for “AAGUCUGGACGAGGAUAUCAGUUGUAUCUGGCGUCAACAUGAGGAUCACCCAUGUUGCUAUAGGGUGAGAAGGCGUUUGGGCAA”?
Answer: apparent Kd [3]: 92.6 nM; apparent Kd [4]: 22.8 nM

Question: “UGUUGUAUUACAGGAUAUCUAUUAUUUUUACUUAGAGAAGGGUAUUCACAUGAGGAUCACCCAUGUAUAUACGAGGAAGUUGUG” was tested. Which “apparent Kd” value [3] did it give?
Answer: The value was 54.2 nM.

Question: And the “apparent Kd” value [4]?
Answer: The value was 56 nM.

Question: For “AGUCGGAGCAGAGGAUAUAUACAUGAGGAUCACCCAUGUGACUGACUACGCUAGAAAUAGCAUGUAUAGAAGGCUGCUCCGACA”, which “apparent Kd” value [1] is on record?
Answer: Its value is 388 nM.

Question: And the “apparent Kd” value [2]?
Answer: Its value is 946 nM.

Question: Which “apparent Kd” value [1] does the source give for “GCCAUGCUGGUGACGGAUAACACAUGAGGAUCACCCAUGUACAGAAGGCGGAAUUAGCGUAGGACCGAGGAUAUGUGCGUGAGG” here?
Answer: The value was 30.8 nM.

Question: What about the “apparent Kd” value [2] of the same sequence?
Answer: Its value is 42.3 nM.

Question: “UUUUAACAUGAGGAUCACCCAUGUGAGGAUAUCGAAAUUUAUAUUUAUAUUUAUAAAACGAGAAGGCACAUUUU” was tested. Which “apparent Kd” value [1] did it give?
Answer: The value was 103 nM.

Question: What about the “apparent Kd” value [2] of the same sequence?
Answer: The value was 119 nM.

Question: How did the “apparent Kd” value [1] turn out when “CUUCGUAUAGAGGAUAUAGGUUACUACGGUAUCCUAGAAGGCUGUACAUGAGGAUCACCCAUGUACUUCAGAUC” was run?
Answer: Its value is 12.9 nM.

Question: What about the “apparent Kd” value [2] of the same sequence?
Answer: Its value is 16.1 nM.

Reference: the EternaBench riboswitch data
